Experimental data from different studies.
Each line is one published result; the experiments were not run side by side.
Organism: Staphylococcus aureus
Effect on: microbial growth

Structure (SMILES)	test	test system	conditions	MIC
c1cncc(CN2CCC(n3ncc4c(N5CCOCC5)nc(-c5ccc6[nH]ccc6c5)nc43)CC2)c1	–	NCTC8325	–	> 30 µM
CNc1cccc2cc(C(=O)Nc3ccc(C(=O)O)cc3)c(=O)[nH]c12	–	ATCC29213	–	16 µg/mL
COc1c(C)c(OS(=O)(=O)c2ccc3ccccc3c2)c(C)c(O)c1C(=O)/C=C/c1ccccc1	broth dilution	ATCC25923	–	2500 µg/mL
C/C=C(\C)c1cc(OC(=O)c2c(C)c(Cl)c(O)c(Cl)c2O)c(C)c(O)c1C(=O)O	broth dilution	CCARM3090	–	64 µg/mL
CSc1ccc(/C=C/c2cc(/C=C3\Sc4ccccc4N3CCCN3CCCC3)c3ccccc3[n+]2C)cc1.[I-]	broth dilution	ATCCBAA44	–	32 µg/mL
O=C(O)c1cc(Br)c(O)c(Br)c1	–	–	–	> 128 µg/mL
OCCn1cc(-c2cnc3nnn(Cc4ccc5ncccc5c4)c3n2)cn1	–	NCTC8325	–	> 30 µM
CC1(C)S[C@@H]2[C@H](NC(=O)[C@H](N)c3ccccc3)C(=O)N2[C@H]1C(=O)O	broth dilution	16339	–	64 µg/mL
CC(C)Oc1c(NC(=O)c2ccc(NC(=O)[C@H](CC(N)=O)NC(=O)c3ccc(NC(=O)c4ccc(C5(C(F)(F)F)N=N5)cc4)cc3)cc2)ccc(C(=O)Nc2ccc(C(=O)O)cc2)c1O	–	ATCC29213	–	> 64 µg/mL
C[n+]1c(/C=C/c2c[nH]c3ccccc23)cc(/C=C2\Sc3ccccc3N2CCCN2CCCC2)c2ccccc21.[I-]	broth dilution	ATCCBAA44	–	4 µg/mL
Cc1ccc2nc(-c3cccnc3)[nH]c2c1	broth dilution	ATCC29213 MSSA	–	64 µg/mL
C=C(C/C=C(\C)CCC=C(C)C)CCC(C)(C)/C=C/CC/C(C)=C\CO[C@H](COP(=O)(O)O[C@H]1O[C@H](C(N)=O)[C@@](C)(O)[C@H](OC(N)=O)[C@H]1O[C@@H]1O[C@H](CO[C@@H]2O[C@H](CO)[C@@H](O)[C@H](O)[C@H]2O)[C@@H](O[C@@H]2O[C@H](C)[C@@H](O[C@@H]3O[C@H](C(=O)NC4=C(O)CCC4=O)[C@H](O)[C@H](O)[C@H]3O)[C@H](O)[C@H]2NC(C)=O)[C@H](O)[C@H]1NC(C)=O)C(=O)O	broth dilution	–	18 h	< 0.75 µg/mL
C[C@@H](O)[C@H]1C(=O)N2C(C(=O)O)=C(S[C@@H]3CN[C@H](C(=O)N(C)C)C3)[C@H](C)[C@H]12	broth dilution	–	24 h	0.0625 µg/mL
CC(C)Oc1c(NC(=O)c2ccc(NC(=O)[C@H](CC(N)=O)NC(=O)c3ccc(NC(=O)C(C)Oc4ccccc4)cc3)cc2)ccc(C(=O)Nc2ccc(C(=O)O)cc2)c1O (stereo partly shown)	–	ATCC29213	–	> 64 µg/mL
C#CCCC1(CCNC(=O)c2cc(Oc3ccc(NC(=O)Nc4ccc(Cl)c(C(F)(F)F)c4)cc3)ccn2)N=N1	–	NCTC8325	24 h	10 µM
CN[C@H](CC(C)C)C(=O)N[C@H]1C(=O)N[C@@H](CC(N)=O)C(=O)N[C@H]2C(=O)N[C@H]3C(=O)N[C@H](C(=O)N[C@H](C(=O)O)c4cc(O)cc(O)c4-c4cc3ccc4O)[C@H](O)c3ccc(c(Cl)c3)Oc3cc2cc(c3O[C@@H]2O[C@H](CO)[C@@H](O)[C@H](O)[C@H]2O[C@H]2C[C@](C)(N)[C@H](O)[C@H](C)O2)Oc2ccc(cc2Cl)[C@H]1O	broth dilution	6917	–	1 µg/mL
O=C(Nc1ccc2c(c1)OC(F)(F)O2)NC12CC3CC(CC(C3)C1)C2	–	NCTC8325	–	> 100 µM
C/C=C(\C)c1cc(O)c(C)c(OC(=O)c2c(C)c(Cl)c(O)c(Cl)c2O)c1	broth dilution	CCARM3090	–	4 µg/mL
CSc1ccc(-c2nc3ccc(C)cc3n2Cc2ccccc2)cc1	broth dilution	ATCC29213 MSSA	–	128 µg/mL
CC(C)Oc1c(NC(=O)c2ccc(NC(=O)[C@H](CC(N)=O)NC(=O)c3ccc(NC(=O)c4ccc(N)cc4)cc3)cc2)ccc(C(=O)Nc2ccc(C(=O)O)cc2)c1O	–	ATCC29213	–	> 64 µg/mL

Structure (SMILES)	test	test system	conditions	MIC
Oc1ccccc1-c1nc2ccccc2[nH]1	broth dilution	ATCC29213 MSSA	–	256 µg/mL
C/C=C(\C)c1cc(OC(=O)c2c(O)c(C)c(O)c(Cl)c2/C(C)=C/C)c(C)c(O)c1C(=O)O	broth dilution	6917	–	> 64 µg/mL
COc1ccc(NCc2ccc(Oc3ccccn3)cc2)cc1	–	–	–	> 3.1 µg/mL
COc1cccc(OC)c1C(=O)N[C@@H]1C(=O)N2[C@@H]1SC(C)(C)[C@@H]2C(=O)O	broth dilution	BAA1707 MRSA	drug-resistant strain	18.8 µM
O=C(O)c1cn(C2CC2)c2cc(N3CCNCC3)c(F)cc2c1=O	broth dilution	ATCC43300	–	0.24 µg/mL
O=C(O)c1cn(C2CC2)c2cc(N3CCNCC3)c(F)cc2c1=O	broth dilution	ATCC29213 MSSA	–	8 µg/mL
Cc1ccc(C)n1-c1ccc(-c2nnc(-c3ccccc3Cl)[nH]2)cc1	broth dilution	ATCC11632	18 h	2 µg/mL
CNC(=O)CN1CCC(Oc2cc3c(Nc4cccc(Cl)c4F)ncnc3cc2OC)CC1	–	NCTC8325	–	> 30 µM
O=C1NC(=S)S/C1=C\c1ccc(-c2ccc(N(c3ccccc3)c3ccccc3)cc2)cc1	broth dilution	ATCC43300	–	250 µg/mL
O=C(Nc1ccc(OC(F)(F)F)cc1)c1sccc1NCc1ccnc2ccccc12	–	NCTC8325	–	> 30 µM
C/N=C(/NC)c1ccc(NC(=O)/C=C/c2ccc(/C=C/C(=O)Nc3ccc(/C(=N\C)NC)cc3)cc2)cc1	–	–	–	2 µg/mL
Fc1ccc(-c2nc3ccccc3[nH]2)cc1	broth dilution	ATCC29213 MSSA	–	256 µg/mL
CC(C)COc1c(NC(=O)c2ccc(NC(=O)[C@H](CC(N)=O)NC(=O)c3ccc(NC(=O)c4ccc(C#N)cc4)cc3)cc2)ccc(C(=O)Nc2ccc(C(=O)O)cc2)c1O	–	ATCC29213	–	0.25 µg/mL
CC[C@H]1OC(=O)[C@H](C)[C@@H](O[C@H]2C[C@@](C)(OC)[C@@H](O)[C@H](C)O2)[C@H](C)[C@@H](O[C@@H]2O[C@H](C)C[C@H](N(C)C)[C@H]2O)[C@](C)(O)C[C@@H](C)C(=O)[C@H](C)[C@@H](O)[C@]1(C)O	–	156	clinical isolate	> 100 µM
CN[C@H](CC(C)C)C(=O)N[C@H]1C(=O)N[C@@H](CC(N)=O)C(=O)N[C@H]2C(=O)N[C@H]3C(=O)N[C@H](C(=O)N[C@H](C(=O)O)c4cc(O)cc(O)c4-c4cc3ccc4O)[C@H](O)c3ccc(c(Cl)c3)Oc3cc2cc(c3O[C@@H]2O[C@H](CO)[C@@H](O)[C@H](O)[C@H]2O[C@H]2C[C@](C)(N)[C@H](O)[C@H](C)O2)Oc2ccc(cc2Cl)[C@H]1O	broth dilution	ATCC43300 MRSA	18 h	1 µg/mL
COc1cc2nccc(Oc3ccc(NC(=O)Nc4cc(C)on4)c(Cl)c3)c2cc1OC	–	NCTC8325	–	> 30 µM
Cc1ccc2nc(-c3ccc([N+](=O)[O-])cc3)n(Cc3ccccc3)c2c1	broth dilution	ATCC29213 MSSA	–	8 µg/mL
O=C1NC(=S)N/C1=C\c1ccc(-c2ccc(N(c3ccccc3)c3ccccc3)cc2)cc1	broth dilution	ATCC25923	–	> 1000 µg/mL
CC[C@H](CO)Nc1nc(NCc2ccccc2)c2ncn(C(C)C)c2n1	–	NCTC8325	–	> 30 µM
CSc1nc2nnnc(O)c2s1	–	–	–	> 128 µg/mL

Structure (SMILES)	test	test system	conditions	MIC
CC(C)Oc1c(NC(=O)c2ccc(NC(=O)[C@H](CC(N)=O)NC(=O)c3ccc(NC(=O)c4ccc([N+](=O)[O-])c(OC(C)C)c4O)cc3)cc2)ccc(C(=O)Nc2ccc(C(=O)O)cc2)c1O	–	ATCC29213	–	> 64 µg/mL
O=C(O)CN1C(=O)/C(=C/c2ccc(-c3ccc(N(c4ccccc4)c4ccccc4)cc3)cc2)SC1=S	broth dilution	ATCC43300	–	3.9 µg/mL
COc1c(C(=O)Nc2ccc(C(=O)O)cc2)ccc2nc(-c3cc(NC(=O)C(CC(N)=O)NC(=O)c4ccc(NC(=O)c5ccc(C#N)cc5)cc4)cn3C)[nH]c12 (stereo not shown)	–	ATCC29213	–	> 64 µg/mL
CC1(C)S[C@@H]2[C@H](NC(=O)COc3ccccc3)C(=O)N2[C@H]1C(=O)O	broth dilution	ATCC25923	18 h	2 µg/mL
O=C(O)c1cn(C2CC2)c2cc(N3CCNCC3)c(F)cc2c1=O	broth dilution	–	24 h	9.43 µM
Oc1ccc(Br)cc1-c1nc2ccccc2[nH]1	broth dilution	ATCC29213 MSSA	–	64 µg/mL
Cc1ccc(C)n1-c1ccc(-c2nnc(-c3c(Cl)cccc3Cl)[nH]2)cc1	broth dilution	ATCC11632	18 h	1 µg/mL
CO[C@H]1[C@H](O[C@H]([C@H]2O[C@@H](n3ccc(=O)[nH]c3=O)[C@H](O)[C@@H]2O)[C@H](NCCCNC(=O)[C@@H](NC(=O)[C@@H](NC(=O)N[C@H](C(=O)O)C(C)C)[C@@H]2CCN=C(N)N2)[C@@H](OC(=O)CCCCCCCCCCCCN(O)C(=N)N)C(C)C)C(=O)O)O[C@H](CN)[C@H]1O	–	NEWMAN	–	18 µg/mL
CC(C)Oc1c(NC(=O)c2ccc(NC(=O)[C@H](CC(N)=O)NC(=O)c3ccc(NC(=O)c4ccc(C#N)cc4)cc3)cc2)ccc(C(=O)Nc2cccc(C(=O)O)c2)c1O	–	ATCC29213	–	2 µg/mL
CC1=NN(CNc2ccccc2[N+](=O)[O-])C(=O)C1=NNn1c(-c2ccccc2)nc2ccccc2c1=O	broth dilution	–	24 h	50.4 µM
C/C=C(\C)c1cc(O)c(C)c(OC(=O)c2c(C)cc(O)c(Cl)c2O)c1	broth dilution	745524	–	8 µg/mL
CCCCCCC#Cc1cncc(-c2nnc(SCc3ccc([N+](=O)[O-])o3)n2C)c1	–	MRSA	drug-resistant strain	≥ 20 µg/mL
C[C@H]1c2cccc(O)c2C(=O)C2=C(O)[C@]3(O)C(=O)C(C(N)=O)=C(O)[C@@H](N(C)C)[C@@H]3[C@@H](O)[C@@H]21	–	–	clinical isolate	6.25 µg/mL
C=CC1(C)CC(OC(=O)CSCCCCCN(C)C)C2(C)C(C)CCC3(CCC(=O)C32)C(C)C1O (stereo not shown)	–	–	–	0.5 µg/mL
Clc1ccccc1NCc1ccc(Oc2ccccn2)cc1	–	–	–	1.6 µg/mL
COc1ccc(-c2nc3ccccc3n2Cc2ccccc2)cc1OC	broth dilution	ATCC29213 MSSA	–	4 µg/mL
O=C(O)CN1C(=O)/C(=C/c2ccc(-c3ccc(N(c4ccccc4)c4ccccc4)cc3)cc2)NC1=S	broth dilution	ATCC25923	–	3.9 µg/mL
COc1c(C)c(OC(C)=O)c(C)c(O)c1C(=O)/C=C/c1ccccc1	broth dilution	ATCC25923	–	2500 µg/mL
